IC50 data for 20 compounds are collected here from ChEMBL document CHEMBL3085751, “Synthesis of some new pyrazole-based 1,3-thiazoles and 1,3,4-thiadiazoles as anticancer agents” (Eur J Med Chem, 2013).

Common to all, as to format: functional, cell-based
Assay [1] has as its system HepG2. The assay is described as follows: Cytotoxicity against human HepG2 cells after 72 hrs by SRB assay. As to conditions: HepG2, 72 h. The gist of the method:
(§1)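 Cells kept as monolayers at 37 °C in 5% CO2 with 10% heat-inactivated FBS; A549 was grown in DMEM, HepG2 and MCF-7 in RPMI. Trypsinized cells were seeded at 1000-2000/well, left 24 h, then exposed 72 h to a range of concentrations. Cells were fixed with 10% TCA (1 h, 4 °C) and stained with 0.4% SRB in 1% acetic acid for 10 min. Dye was dissolved in Tris-HCl, OD read at 564 nm, and IC50 taken from %-viability dose-response curves.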

In assay [2] the test system is A549. The assay is described as follows: Cytotoxicity against human A549 cells after 72 hrs by SRB assay. As to conditions: A549, 72 h. The method, boiled down: as §1
Background: Sulforhodamine B stains cellular protein and so reports cell mass.

Assay [3] deals with MCF7. Description: Cytotoxicity against human MCF7 cells after 72 hrs by SRB assay. As to conditions: MCF7, 72 h. The gist of the method:
as §1

pIC50: −log10 of the molar value.

Turning to `Cc1c(-c2csc(NC(=S)Nc3ccccc3)n2)c(=O)n(-c2ccccc2)n1C`, the pIC50 is 5.08 in assay [1], 5.11 in assay [2] and 5.00 in assay [3].

`Cc1c(-c2csc(/N=c3\sc(-c4ccccc4)nn3-c3ccccc3)n2)c(=O)n(-c2ccccc2)n1C`: the pIC50 in assay [1], in assay [2] and in assay [3] was less than 4.00 in each case.

Turning to `CC(=O)c1nn(-c2ccccc2)/c(=N/c2nc(-c3c(C)n(C)n(-c4ccccc4)c3=O)cs2)s1`, the values for the pIC50 in assay [1], in assay [2] and in assay [3] were 4.17, less than 4.00 and less than 4.00, respectively.

For `CC(=O)c1nn(-c2ccc(Cl)cc2)/c(=N/c2nc(-c3c(C)n(C)n(-c4ccccc4)c3=O)cs2)s1`, the pIC50 in assay [1], in assay [2] and in assay [3] was less than 4.00 each time.

In the case of `CC(=O)c1nn(-c2ccc(C)cc2)/c(=N/c2nc(-c3c(C)n(C)n(-c4ccccc4)c3=O)cs2)s1`, the pIC50 in assay [1] is 4.50; in assay [2], 4.68; in assay [3], 4.25.

As for `COc1ccc(-n2nc(C(C)=O)s/c2=N\c2nc(-c3c(C)n(C)n(-c4ccccc4)c3=O)cs2)cc1`, the values for the negative-log IC50 (pIC50) in assay [1], in assay [2] and in assay [3] were 4.38, 4.58 and 4.19, respectively.

Regarding `CC(=O)c1nn(-c2ccc([N+](=O)[O-])cc2)/c(=N/c2nc(-c3c(C)n(C)n(-c4ccccc4)c3=O)cs2)s1`, the pIC50 in assay [1], in assay [2] and in assay [3] was less than 4.00 each time.

`CCOC(=O)c1nn(-c2ccccc2)/c(=N/c2nc(-c3c(C)n(C)n(-c4ccccc4)c3=O)cs2)s1`: the pIC50 in assay [1], in assay [2] and in assay [3] was less than 4.00 in each case.

As to `CCOC(=O)c1nn(-c2ccc(Cl)cc2)/c(=N/c2nc(-c3c(C)n(C)n(-c4ccccc4)c3=O)cs2)s1`, the pIC50 in assay [1], in assay [2] and in assay [3] was less than 4.00 throughout.

On to `CCOC(=O)c1nn(-c2ccc(C)cc2)/c(=N/c2nc(-c3c(C)n(C)n(-c4ccccc4)c3=O)cs2)s1`, for which the pIC50 in assay [1], in assay [2] and in assay [3] was less than 4.00 in each case.

Turning to `CCOC(=O)c1nn(-c2ccc(OC)cc2)/c(=N/c2nc(-c3c(C)n(C)n(-c4ccccc4)c3=O)cs2)s1`, the pIC50 in assay [1] is 4.89; in assay [2] it was 4.88; in assay [3], 4.80.

As to `CCOC(=O)c1nn(-c2ccc([N+](=O)[O-])cc2)/c(=N/c2nc(-c3c(C)n(C)n(-c4ccccc4)c3=O)cs2)s1`, the pIC50 in assay [1] is 5.09; in assay [2] it was 5.06; in assay [3], 5.00.

With `Cc1c(-c2csc(/N=C3\SCC(=O)N3c3ccccc3)n2)c(=O)n(-c2ccccc2)n1C`, the pIC50 was 4.15 in assay [1], less than 4.00 in assay [2] and less than 4.00 in assay [3].

For the compound `Cc1c(-c2csc(/N=C3\S/C(=C\c4ccccc4)C(=O)N3c3ccccc3)n2)c(=O)n(-c2ccccc2)n1C`, the pIC50 in assay [1] is 4.20; in assay [2], less than 4.00; in assay [3], less than 4.00.

Take `Cc1c(-c2csc(/N=C3\S/C(=C\c4ccc(Cl)cc4)C(=O)N3c3ccccc3)n2)c(=O)n(-c2ccccc2)n1C`: the pIC50 in assay [1], in assay [2] and in assay [3] was less than 4.00 in each case.

Consider `Cc1c(-c2csc(/N=C3\S/C(=C\c4ccc(N(C)C)cc4)C(=O)N3c3ccccc3)n2)c(=O)n(-c2ccccc2)n1C`, for which the pIC50 in assay [1], in assay [2] and in assay [3] was less than 4.00 throughout.

For `COc1ccc(/C=C2\S/C(=N\c3nc(-c4c(C)n(C)n(-c5ccccc5)c4=O)cs3)N(c3ccccc3)C2=O)cc1`, the pIC50 in assay [1] is 4.88; in assay [2], 5.04; in assay [3] it was 4.58.

`Cc1ccc(/C=C2\S/C(=N\c3nc(-c4c(C)n(C)n(-c5ccccc5)c4=O)cs3)N(c3ccccc3)C2=O)cc1`: the pIC50 in assay [1], in assay [2] and in assay [3] was less than 4.00 throughout.

For `Cc1c(-c2csc(/N=C3\S/C(=C\c4ccco4)C(=O)N3c3ccccc3)n2)c(=O)n(-c2ccccc2)n1C`, the pIC50 is 4.78 in assay [1], 4.86 in assay [2] and 4.65 in assay [3].

As for `COc1cccc2c1C(=O)c1c(O)c3c(c(O)c1C2=O)C[C@@](O)(C(=O)CO)C[C@@H]3O[C@H]1C[C@H](N)[C@H](O)[C@H](C)O1` [DOXORUBICIN], the pIC50 is 6.06 in assay [1] and 6.39 in assay [2].

Broadly, the pIC50 is the IC50 on a negative log10 scale, so that one unit is a factor of ten.
